Converted amounts (≈) assume the structure as drawn. The source made the active and inactive calls. No cut-off for these calls is given here.
Tests used:
[1] = tested on: MCF7; assay: Cytotoxicity against human MCF7 cells after 48 hrs by SRB assay; format: functional; conditions: MCF7, 48 h
[2] = tested on: P388; assay: Cytotoxicity against mouse P388 cells; format: functional; conditions: read-out: ED50 (the source's name)
[3] = tested on: BXPC-3; assay: Cytotoxicity against human BxPC3 cells after 48 hrs by SRB assay; format: functional; conditions: BXPC-3, 48 h
[4] = tested on: SF-268; assay: Cytotoxicity against human SF268 cells after 48 hrs by SRB assay; format: functional; conditions: SF-268, 48 h
[5] = tested on: NCI-H460; assay: Cytotoxicity against human NCI-H460 cells after 48 hrs by SRB assay; format: functional; conditions: NCI-H460, 48 h
[6] = tested on: KM-20L2; assay: Cytotoxicity against human KM20L2 cells after 48 hrs by SRB assay; format: functional; conditions: KM-20L2, 48 h
[7] = tested on: DU-145; assay: Cytotoxicity against human DU145 cells after 48 hrs by SRB assay; format: functional; conditions: DU-145, 48 h
[8] = tested on: Cryptococcus neoformans; assay: Antimicrobial activity against Cryptococcus neoformans ATCC 90122 after 24 hrs by broth microdilution assay; format: functional; conditions: ATCC 90112, 24 h, in the assay text read “ATCC 90112” for “ATCC 90122”
In short: (§1)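 Yeasts were tested by NCCLS broth microdilution. Compounds were dissolved in a small volume of sterile DMSO and diluted in the appropriate medium immediately before testing. MIC was the lowest concentration inhibiting all visible growth (optically clear). Assays were repeated on separate days.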

[9] = tested on: Candida albicans; assay: Antimicrobial activity against Candida albicans ATCC 90028 after 48 hrs by broth microdilution assay; format: functional; conditions: ATCC 90028, 48 h; in short: as §1
[10] = tested on: Staphylococcus aureus; assay: Antimicrobial activity against Staphylococcus aureus ATCC 29213 after 24 hrs by broth microdilution assay; format: functional; conditions: ATCC 29213, 24 h
In short: (§2)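 Bacterial MICs were determined by NCCLS broth microdilution. Compounds were dissolved in a small volume of sterile DMSO and diluted in the appropriate medium just before testing. MIC was the lowest concentration giving no visible growth (optically clear). Assays were repeated on separate days.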

[11] = tested on: Streptococcus pneumoniae; assay: Antimicrobial activity against Streptococcus pneumoniae ATCC 6303 after 24 hrs by broth microdilution assay; format: functional; conditions: ATCC 6303, 24 h; in short: as §2
[12] = tested on: Enterococcus faecalis; assay: Antimicrobial activity against Enterococcus faecalis ATCC 29212 after 24 hrs by broth microdilution assay; format: functional; conditions: ATCC 29212, 24 h; in short: as §2
[13] = tested on: Micrococcus luteus; assay: Antimicrobial activity against Micrococcus luteus Presque Isle 456 after 24 hrs by broth microdilution assay; format: functional; in short: as §2
[14] = tested on: Escherichia coli; assay: Antimicrobial activity against Escherichia coli ATCC 25922 at 64 ug/mL after 24 hrs by broth microdilution assay; format: functional, organism-based
[15] = tested on: Enterobacter cloacae; assay: Antimicrobial activity against Enterobacter cloacae ATCC 13047 at 64 ug/mL after 24 hrs by broth microdilution assay; format: functional, organism-based
[16] = tested on: Stenotrophomonas maltophilia; assay: Antimicrobial activity against Stenotrophomonas maltophilia ATCC 13637 at 64 ug/mL after 24 hrs by broth microdilution assay; format: functional, organism-based
[17] = tested on: Neisseria gonorrhoeae; assay: Antimicrobial activity against Neisseria gonorrhoeae ATCC 49226 at 64 ug/mL after 24 hrs by broth microdilution assay; format: functional; conditions: ATCC 49226, 24 h
[18] = tested on: Cryptococcus neoformans; assay: Antimicrobial activity against Cryptococcus neoformans ATCC 90122 after 24 hrs by broth microdilution assay in presence of 25% human serum; format: functional; conditions: ATCC 90112, 24 h, in the assay text read “ATCC 90112” for “ATCC 90122”
In short: (§3)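 For yeasts, NCCLS broth microdilution was run in medium supplemented with 25% heat-inactivated, filter-sterilized normal human serum. Compounds were reconstituted in sterile DMSO and diluted in medium just before the assay. MIC was the lowest concentration giving optically clear wells.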

[19] = tested on: Candida albicans; assay: Antimicrobial activity against Candida albicans ATCC 90028 after 48 hrs by broth microdilution assay in presence of 25% human serum; format: functional; conditions: ATCC 90028, 48 h; in short: as §3
[20] = tested on: Staphylococcus aureus; assay: Antimicrobial activity against Staphylococcus aureus ATCC 29213 after 24 hrs by broth microdilution assay in presence of 25% human serum; format: functional; conditions: ATCC 29213, 24 h
In short: (§4)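 Bacteria were tested by NCCLS broth microdilution in medium containing 25% heat-inactivated, filter-sterilized normal human serum. Compounds were dissolved in sterile DMSO and diluted in medium immediately before use. MIC was the lowest concentration with no visible growth (optically clear). Assays were repeated on separate days.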

[21] = tested on: Streptococcus pneumoniae; assay: Antimicrobial activity against Streptococcus pneumoniae ATCC 6303 after 24 hrs by broth microdilution assay in presence of 25% human serum; format: functional; conditions: ATCC 6303, 24 h; in short: as §4
[22] = tested on: Enterococcus faecalis; assay: Antimicrobial activity against Enterococcus faecalis ATCC 29212 after 24 hrs by broth microdilution assay in presence of 25% human serum; format: functional; conditions: ATCC 29212, 24 h; in short: as §4
[23] = tested on: Micrococcus luteus; assay: Antimicrobial activity against Micrococcus luteus Presque Isle 456 after 24 hrs by broth microdilution assay in presence of 25% human serum; format: functional; in short: as §4
[24] = tested on: Escherichia coli; assay: Antimicrobial activity against Escherichia coli ATCC 25922 after 24 hrs by broth microdilution assay in presence of 25% human serum; format: functional; conditions: ATCC 25922, 24 h; in short: as §4
[25] = tested on: Enterobacter cloacae; assay: Antimicrobial activity against Enterobacter cloacae ATCC 13047 after 24 hrs by broth microdilution assay in presence of 25% human serum; format: functional; conditions: ATCC 13047, 24 h; in short: as §4
[26] = tested on: Stenotrophomonas maltophilia; assay: Antimicrobial activity against Stenotrophomonas maltophilia ATCC 13637 after 24 hrs by broth microdilution assay in presence of 25% human serum; format: functional; conditions: ATCC 13637, 24 h; in short: as §4
[27] = tested on: Neisseria gonorrhoeae; assay: Antimicrobial activity against Neisseria gonorrhoeae ATCC 49226 after 24 hrs by broth microdilution assay in presence of 25% human serum; format: functional; conditions: ATCC 49226, 24 h; in short: as §4
[28] = tested on: Cryptococcus neoformans; assay: Antimicrobial activity against fluconazole-resistant Cryptococcus neoformans after 48 hrs by broth microdilution assay in presence of 25% human serum; format: functional
[29] = tested on: Nakaseomyces glabratus; assay: Antimicrobial activity against Candida glabrata after 48 hrs by broth microdilution assay in presence of 25% human serum; format: functional; in short: as §3
[30] = tested on: Staphylococcus aureus; assay: Antimicrobial activity against methicillin-resistant Staphylococcus aureus after 24 hrs by broth microdilution assay in presence of 25% human serum; format: functional
In short: as §4, with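 “Bacterial” for “Bacteria were tested by”, “microdilution run” for “microdilution”, “with” for “containing”, “taken up” for “dissolved”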

[31] = tested on: Staphylococcus epidermidis; assay: Antimicrobial activity against Staphylococcus epidermidis ATCC 49461 after 24 hrs by broth microdilution assay in presence of 25% human serum; format: functional; conditions: ATCC 49461, 24 h; in short: as §4
[32] = tested on: Streptococcus pneumoniae; assay: Antimicrobial activity against penicillin-resistant Streptococcus pneumoniae after 24 hrs by broth microdilution assay in presence of 25% human serum; format: functional
In short: as §4, with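 “Bacterial” for “Bacteria were tested by”, “microdilution run” for “microdilution”, “with” for “containing”, “taken up” for “dissolved”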

[33] = tested on: Streptococcus pyogenes; assay: Antimicrobial activity against penicillin-resistant Streptococcus pyogenes after 24 hrs by broth microdilution assay in presence of 25% human serum; format: functional
In short: as §4, with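 “Bacterial” for “Bacteria were tested by”, “microdilution run” for “microdilution”, “with” for “containing”, “taken up” for “dissolved”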

[34] = tested on: Enterococcus faecium; assay: Antimicrobial activity against vancomycin-resistant Enterococcus faecium after 24 hrs by broth microdilution assay in presence of 25% human serum; format: functional
In short: as §4, with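 “Bacterial” for “Bacteria were tested by”, “microdilution run” for “microdilution”, “with” for “containing”, “taken up” for “dissolved”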

[35] = tested on: Rhodococcus sp.; assay: Antimicrobial activity against Rhodococcus sp. after 24 hrs by broth microdilution assay in presence of 25% human serum; format: functional; conditions: Rhodococcus sp. (in: high G+C Gram-positive bacteria); in short: as §4
[36] = tested on: Candida albicans; assay: Antimicrobial activity against Candida albicans ATCC 90028 at 64 ug/mL after 48 hrs by broth microdilution assay; format: functional, organism-based

CC(C)c1c(O)ccc2c1[C@H](O)C[C@H]1C(C)(C)CCC[C@]21C showed a GI50 [1] of 2.1 µg/mL (≈ 6.94 µM), an EC50 [2] of 1.7 µg/mL (≈ 5.62 µM) and a GI50 [3] of 1.8 µg/mL (≈ 5.95 µM). For the same compound, the GI50 [4] was 2.3 µg/mL (≈ 7.6 µM), the GI50 [5] was 1.8 µg/mL (≈ 5.95 µM) and the GI50 [6] was 2.3 µg/mL (≈ 7.6 µM). It also gave a GI50 [7] of 2.6 µg/mL (≈ 8.6 µM), an MIC [8] of 16 µg/mL (≈ 52.9 µM) and an MIC [9] of 64 µg/mL (≈ 212 µM). The MIC [10] was 16 µg/mL (≈ 52.9 µM), the MIC [11] was 16 µg/mL (≈ 52.9 µM) and the MIC [12] was 16 µg/mL (≈ 52.9 µM). The MIC [13] was 8 µg/mL (≈ 26.4 µM), the Activity [14] was “inactive” and the Activity [15] was “inactive”. For the same compound, the Activity [16] was “inactive” and the MIC [17] was 8 µg/mL (≈ 26.4 µM).
CO[C@H]1C[C@H]2C(C)(C)CCC[C@]2(C)c2ccc(O)c(C(C)C)c21 [NOOTKASTATIN 1] gave an MIC [18] greater than 64 µg/mL, an MIC [19] greater than 64 µg/mL and an MIC [20] greater than 64 µg/mL. For the same compound, the MIC [21] was greater than 64 µg/mL, the MIC [22] was greater than 64 µg/mL and the MIC [23] was greater than 64 µg/mL. It also gave an MIC [24] greater than 64 µg/mL, an MIC [25] greater than 64 µg/mL and an MIC [26] greater than 64 µg/mL. The MIC [27] was greater than 64 µg/mL, the MIC [28] was greater than 64 µg/mL and the MIC [29] was greater than 64 µg/mL. The MIC [30] was greater than 64 µg/mL, the MIC [31] was greater than 64 µg/mL and the MIC [32] was greater than 64 µg/mL. For the same compound, the MIC [33] was greater than 64 µg/mL, the MIC [34] was greater than 64 µg/mL and the MIC [35] was greater than 64 µg/mL. The GI50 [1] was 2 µg/mL (≈ 6.32 µM), the EC50 [2] was 1.5 µg/mL (≈ 4.74 µM) and the GI50 [3] was 2.1 µg/mL (≈ 6.64 µM). For the same compound, the GI50 [4] was 0.85 µg/mL (≈ 2.69 µM), the GI50 [5] was 0.75 µg/mL (≈ 2.37 µM) and the GI50 [6] was 0.98 µg/mL (≈ 3.1 µM). The GI50 [7] was 1.1 µg/mL (≈ 3.48 µM), the MIC [8] was 64 µg/mL (≈ 202 µM) and the Activity [36] was “inactive”. It also gave an MBC [10] of 32 µg/mL (≈ 101 µM), an MIC [10] of 8 µg/mL (≈ 25.3 µM) and an MBC [11] of 64 µg/mL (≈ 202 µM). The MIC [11] was 64 µg/mL (≈ 202 µM), the MBC [12] was 16 µg/mL (≈ 50.6 µM) and the MIC [12] was 4 µg/mL (≈ 12.6 µM). For the same compound, the MBC [13] was 8 µg/mL (≈ 25.3 µM), the MIC [13] was 2 µg/mL (≈ 6.32 µM) and the Activity [14] was “inactive”. For the same compound, the Activity [15] was “inactive”, the Activity [16] was “inactive” and the MBC [17] was 4 µg/mL (≈ 12.6 µM). It also gave an MIC [17] of 2 µg/mL (≈ 6.32 µM).
For CC(C)c1c(O)ccc2c1C=C[C@H]1C(C)(C)CCC[C@]21C, the GI50 [1] was greater than 10 µg/mL, the EC50 [2] was 3.7 µg/mL (≈ 13 µM) and the GI50 [3] was greater than 10 µg/mL. It also gave a GI50 [4] greater than 10 µg/mL, a GI50 [5] greater than 10 µg/mL and a GI50 [6] greater than 10 µg/mL. The GI50 [7] was greater than 10 µg/mL, the MIC [8] was 16 µg/mL (≈ 56.3 µM) and the Activity [36] was “inactive”. The MIC [10] was 16 µg/mL (≈ 56.3 µM), the MIC [11] was 32 µg/mL (≈ 113 µM) and the MIC [12] was 16 µg/mL (≈ 56.3 µM). For the same compound, the MIC [13] was 4 µg/mL (≈ 14.1 µM), the Activity [14] was “inactive” and the Activity [15] was “inactive”. For the same compound, the Activity [16] was “inactive” and the MIC [17] was 8 µg/mL (≈ 28.1 µM).

Source: ChEMBL document CHEMBL1148220, “Antineoplastic agents. 529. Isolation and structure of nootkastatins 1 and 2 from the Alaskan yellow cedar Chamaecyparis nootkatensis” (2004)
